What was measured:
[1] = Cytotoxicity against human KBH5.0 cells overexpressing BCRP after 4 days by MTT assay; format: functional, cell-based; conditions: KBH5.0 cell, 96 h
Outline: (§1)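 Cells were grown in suspension in RPMI with 10% heat-inactivated FBS, 2 mM L-glutamine, penicillin and streptomycin at 37 °C, 5% CO2. Drug exposure was continuous for 4 days across a concentration range, with a drug-free control. IC50 came from at least two experiments in six replicate wells.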

Homo sapiens [2] = species on record: Homo sapiens; assay: Binding affinity to human d(TTAGGG)4 assessed as thermal transition temperature at 20 uM preincubated for 5 mins at 90 degC followed by cooling at room temperature measured after 4 hrs by UV spectrophotometric analysis in presence of 150 mM K+ (reference value: 63.1 degC)
Outline: (§2)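 UV melting of human telomeric d(TTAGGG)4 at 5 μM strand (120 μM nucleotide), with ligand at 20 μM. Before use, DNA was heated 5 min at 90 °C and cooled slowly to room temperature over 4 h. Buffer was 10 mM potassium phosphate, pH 7.5, with KCl added to give 50 mM K+ (32 mM KCl) or 150 mM K+ (132 mM KCl). Absorbance was read at 295 nm in 0.5 °C steps with 1 min equilibration. Ttran was taken from the first-derivative minimum.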

Homo sapiens [3] = species on record: Homo sapiens; assay: Binding affinity to human d(TTAGGG)4 assessed as thermal transition temperature at 20 uM preincubated for 5 mins at 90 degC followed by cooling at room temperature measured after 4 hrs by UV spectrophotometric analysis in presence of 50 mM K+ (reference value: 55.3 degC); outline: as §2
[4] = Cytotoxicity against human KBV1 cells overexpressing MDR1 after 4 days by MTT assay; format: functional, cell-based; conditions: KB-V1, 96 h; outline: as §1
Salmonidae [5] = assay: Binding affinity to salmon testes duplex DNA assessed as thermal transition temperature at 15 uM preincubated for 5 mins at 90 degC followed by cooling at room temperature measured after 4 hrs by UV spectrophotometric analysis in presence of 50 mM K+ (reference value: 78.2 degC)
Outline: (§3)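 Salmon testes duplex DNA melting with ligand at 15 μM in 1 cm quartz cells. Buffer was 10 mM potassium phosphate, pH 7.5, with KCl added to give 50 mM K+ (32 mM KCl) or 150 mM K+ (132 mM KCl). Absorbance was read at 260 nm, temperature raised in 0.5 °C increments with 1 min equilibration and 5 s averaging. Ttran was taken from the first-derivative maximum.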

[6] = Cytotoxicity against wild type human KB-3-1 cells after 4 days by MTT assay; format: functional, cell-based; conditions: KB 3-1, 96 h; outline: as §1
[7] = Cytotoxicity against human RPMI8402 cells after 4 days by MTT assay; format: functional, cell-based; conditions: RPMI 8402, 96 h
Salmonidae [8] = assay: Binding affinity to salmon testes duplex DNA assessed as thermal transition temperature at 15 uM preincubated for 5 mins at 90 degC followed by cooling at room temperature measured after 4 hrs by UV spectrophotometric analysis in presence of 150 mM K+ (reference value: 86.1 degC); outline: as §3
MDA-MB-435 = assay: Antitumor activity against human MDA-MB-435 cells xenografted in athymic nude NCr mouse assessed as tumor growth inhibition at 14 to 31 mg/kg, ip administered 3 times per week for 3 weeks followed by 42 mg/kg, ip dose for 3 times per week for last 10 days measured 2 times per week during compound administration relative to control; format: functional
Mus musculus = assay: Toxicity in athymic nude NCr mouse xenografted with human MDA-MB-435 cells administered as ip for 3 times per week for 4 weeks measured 2 times per week during compound administration; format: organism-based; conditions: in vivo, 672 h

| SMILES | IC50 [1] | T (Homo sapiens [2]) | T (Homo sapiens [3]) | IC50 [4] | T (Salmonidae [5]) | IC50 [6] | IC50 [7] | T (Salmonidae [8]) | T/C (MDA-MB-435) | Activity (Mus musculus) |
| --- | --- | --- | --- | --- | --- | --- | --- | --- | --- | --- |
| CC(C)(C)OC(=O)NCC[C@@H]1NC(=O)c2coc(n2)-c2coc(n2)-c2cccc(c2)-c2cccc(c2)-c2nc(co2)-c2nc(co2)CNC1=O | 6 µM | 64.2 °C | 57.7 °C | > 10 µM | 78.3 °C | > 10 µM | 3500 nM | 86.5 °C | – | – |
| O=C1CNC(=O)c2coc(n2)-c2coc(n2)-c2cccc(c2)-c2cccc(c2)-c2nc(co2)-c2nc(co2)CN1 | > 10 µM | 67.3 °C | 60.1 °C | > 10 µM | 78.2 °C | 2.3 µM | 2500 nM | 86.7 °C | – | – |
| CN(C)CCc1cc2cc(c1)CNC(=O)c1coc(n1)-c1coc(n1)-c1cccc(n1)-c1nc(co1)-c1nc(co1)C(=O)NC2 | > 10 µM | 91.2 °C | 91.2 °C | > 10 µM | 78.7 °C | 0.04 µM | 180 nM | 86.8 °C | – | – |
| CC(C)[C@@H]1NC(=O)c2coc(n2)-c2coc(n2)-c2cccc(c2)-c2cccc(c2)-c2nc(co2)-c2nc(co2)CNC1=O | 10 µM | 67.2 °C | 61.7 °C | 6.5 µM | 78.2 °C | 5 µM | – | 86.2 °C | – | – |
| O=C1N[C@@H](Cc2ccccc2)C(=O)NCc2coc(n2)-c2coc(n2)-c2cccc(c2)-c2cccc(c2)-c2nc(co2)-c2nc1co2 | > 10 µM | 64.7 °C | 58.1 °C | > 10 µM | 77.2 °C | > 10 µM | > 10000 nM | 85.7 °C | – | – |
| CC(C)[C@@H]1NC(=O)c2coc(n2)-c2coc(n2)-c2coc(n2)C/C=C/c2coc(n2)-c2coc(n2)-c2coc1n2 | 0.04 µM | 93.2 °C | 92.2 °C | 3.3 µM | 78.2 °C | – | 30 nM | 86.2 °C | – | – |
| NCC[C@@H]1NC(=O)c2coc(n2)-c2coc(n2)-c2cccc(c2)-c2cccc(c2)-c2nc(co2)-c2nc(co2)CNC1=O | > 10 µM | 77.7 °C | 68.2 °C | > 10 µM | 81.1 °C | 4 µM | 7000 nM | 87.1 °C | – | – |
| CN(C)CC[C@@H]1NC(=O)c2coc(n2)-c2coc(n2)-c2cccc(c2)-c2cccc(c2)-c2nc(co2)-c2nc(co2)CNC1=O | > 10 µM | 73.7 °C | 63.7 °C | > 10 µM | 79.1 °C | 3.5 µM | 6500 nM | 86.7 °C | – | – |
| CC(C)[C@@H]1NC(=O)c2coc(n2)-c2coc(n2)-c2coc(n2)[C@H](CCN(C)C)NC(=O)c2coc(n2)-c2coc(n2)-c2coc1n2 | 0.03 µM | 92.2 °C | 92.7 °C | 5 µM | 78.2 °C | – | 70 nM | 86.7 °C | 21.6% | <= 45 mg kg-1 |
| CC(C)[C@@H]1NC(=O)c2coc(n2)-c2coc(n2)-c2coc(n2)[C@H](C(C)C)NC(=O)c2coc(n2)-c2coc(n2)-c2coc1n2 [HEXAOXAZOLE DIVALINE] | 0.5 µM | – | – | > 10 µM | – | 0.3 µM | 410 nM | – | – | – |

Source: ChEMBL document CHEMBL2412965, “Macrocyclic biphenyl tetraoxazoles: synthesis, evaluation as G-quadruplex stabilizers and cytotoxic activity” (Bioorg Med Chem, 2013)
